Published values from different studies.
Each line is one published result; the experiments were not run side by side.
Target: Tyrosine-protein kinase ABL2 (ABL2, Homo sapiens, UniProt P42684)

O=C1Nc2ccc(Cl)cc2C1=Cc1cc(Cl)c(O)c(Cl)c1  remaining signal (cell-free assay; 0.5 µM): 80.4%
O=C1NC(c2ccccn2)Sc2ccccc21 (centres unmarked)  remaining binding (cell-free assay, competition with immobilised ligand; 1 µM): 85%
CC(C)(C)c1nc(-c2cccc(NS(=O)(=O)c3c(F)cccc3F)c2F)c(-c2ccnc(N)n2)s1  remaining activity (enzyme activity, inhibitor, radiometric; 1 µM): 77%
COc1cc2nccc(Oc3ccc(NC(=O)c4c5n(n(-c6ccc(F)cc6)c4=O)CCCC5)cc3)c2cc1OC  inhibition (enzyme activity, inhibitor; 0.1 µM): 36%
Cc1ccc(C(=O)NCc2ccsc2)cc1C#Cc1cn(C(C)C)c2ncnc(N)c12  activity vs control (enzyme activity, inhibitor; 1 µM): 6%
Cc1ccc(C(=O)Nc2ccc(CN3CCN(C)CC3)c(C(F)(F)F)c2)cc1C#Cc1cnc2cccnn12  remaining activity (enzyme activity, inhibitor; 23.5 nM): 3.2%
COc1cc2ncnc(Nc3ccc(Oc4ccccc4)c(C)c3C)c2cc1OC  inhibition (enzyme activity, inhibitor; 1 µM): 6%
Cc1c(NC(=O)c2cc(C(N)=O)nc3cc(F)ccc23)c(C(F)(F)F)nn1Cc1ccc(C(C)(C)C)cc1  remaining binding (cell-free assay, competition with immobilised ligand; 1 µM): 87%
O=C(Nc1cnn(-c2csc(C(=O)NC3COC3)c2)c1)Nc1c(F)cccc1Cl  remaining activity (enzyme activity, inhibitor; 5 µM): 88.7%
Cc1ccc(Nc2nccc(N(C)c3ccc4c(C)n(C)nc4c3)n2)cc1S(N)(=O)=O  inhibition (enzyme activity, inhibitor; 0.3 µM): 24%
Cc1sc(C(=O)NC2COC2)cc1-n1cc(NC(=O)Nc2c(F)cccc2Cl)cn1  remaining activity (enzyme activity, inhibitor; 10 µM): 123%
CNC(=O)c1cc(Oc2ccc(NC(=O)Nc3ccc(Cl)c(C(F)(F)F)c3)cc2)ccn1  inhibition (enzyme activity, inhibitor; 10 µM): 48%
N#CCCc1ccc2c(c1)-c1[nH]c3ccc([N+](=O)[O-])cc3c1CC(=O)N2  remaining signal (cell-free assay; 0.5 µM): 49.8%
C[C@H](c1ccc(F)cc1)N(Cc1cccc(C(=O)O)c1)C(=O)c1cnc2ccccc2c1  remaining binding (cell-free assay, competition with immobilised ligand; 1 µM): 82%
CNc1cccc2cc(C(=O)Nc3ccc(C(=O)O)cc3)c(=O)[nH]c12  inhibition (enzyme activity, inhibitor; 10 µM): -3.6%
Cc1nccc(COC(=O)N2C[C@@H]3[C@@H](CNC(=O)c4ccc5[nH]nnc5c4)[C@@H]3C2)n1  remaining binding (cell-free assay, competition with immobilised ligand; 1 µM): 90%
Cc1cc(NC(=O)c2cccc3cc(-c4cccc5[nH]nc(N)c45)ccc23)ccc1F  activity vs control (enzyme activity, inhibitor; 0.1 µM): 122%
CC(=O)N1CCC(c2ccc(C(=O)NC3=NCCN3)cc2C(F)(F)F)CC1  remaining binding (cell-free assay, competition with immobilised ligand; 1 µM): 100%
CCN(CC)c1ccc(C2=NNC(=O)CC2C)cc1[N+](=O)[O-] (centres unmarked)  remaining activity (enzyme activity, inhibitor; 10 µM): 89%
Cc1nc(N2CC[C@@H](O)C2)ncc1-c1cc(C(F)(F)F)cc2[nH]ncc12  remaining binding (binding, competition with immobilised ligand; 1 µM): 60%
Cc1cnc(NC2CCOCC2)nc1-n1cnc(C(=O)NC(CN)c2cc(F)cc(Cl)c2)c1 (centres unmarked)  remaining activity (enzyme activity, inhibitor, radiometric; 1 µM): 87%
COCCOc1nc(-c2ccc(Cl)nc2)nc2c1CN(C(=O)c1ncn3ccccc13)CC2  remaining binding (cell-free assay, competition with immobilised ligand; 0.1 µM): 100%
CNC(=O)c1cc2c(Oc3ccc(NC(=O)C4(C(=O)Nc5ccc(F)cc5)CC4)cc3)ccnc2cc1OC  inhibition (enzyme activity, inhibitor, radiometric; 1 µM): 88%
